Hits are enriched below; roughly 2.7% of the tested compounds scored in any of these assays.
Yeast life ext – extends the lifespan of yeast; S. cerevisiae growth with nicotinamide, OD615; deaD strain in restrictive glucose medium; inhibition of the nicotinamide effect, % at 10 µM; 130,000 tested, 0.68% active; AID 775;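 active = inhibition above a set limit, placed 3 SD over the median of all compounds, cut at about 26% in these data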
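Buffer or medium: CSMM-D glucose medium, restrictive; test system: modified budding yeast, DeaD strain; compound: single dose 10 µM compound, 0.25% DMSO; schedule: culture preincubation 4 h, compound exposure 48 h, both 30 °C; detection: optical density (absorbance) at 615 nm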
SDO1 yeast rescue – restores growth of sdo1-depleted yeast | z-score at 10 µM | 140,000 tested, 0.21% active | S. cerevisiae sdo1-depleted JHY4D growth rescue, OD600 30 h; hits give high values; pdr5 snq2 efflux-pump mutant strain;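 active = z-score above 3 at both the 24 hr and the 30 hr optical density reads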
BB579 growth dn – yeast BB579 growth reduction in restrictive medium; inhibition, % at 10 µM; S. cerevisiae BB579 growth, OD615, 48 h; 140,000 tested, 0.51% active; AID 804;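 active = inhibition above a set limit, 3 SD over the mean compound inhibition, cut at about 44% in these data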
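Test system: Saccharomyces cerevisiae DeaD strain BB579, replicative lifespan model yeast | Buffer or medium: Restrictive CSMM-D medium | Doses: One dose, 10 µM compound with 0.25% DMSO | Incubation: 48 h exposure, 30 °C | Detection: Culture absorbance at 615 nm | Control set: Amphotericin B at 10 µg/mL as positive control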
RAM network inh – inhibitors of the yeast RAM network. 190,000 tested, 1.8% active. S. cerevisiae dse1pr::URA3 reporter, 5-FOA growth OD615, 2 d; analog-sensitive cbk1-as2 kinase mutant strain. AID 868. inhibition, % at 50 µM;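 active = inhibition above a set limit, 3 SD over mean compound inhibition, cut at about 8.4% in these data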;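 also: inhibition rescues growth on 5-FOA so higher OD means more RAM inhibition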
Large screens that a line does not name were inactive.

O=C(NCCN1C(=O)S/C(=C/c2cccnc2)C1=O)C1CC(=O)N(Cc2ccccc2)C1 (stereo not drawn)	none (no result: Yeast life ext, SDO1 yeast rescue, BB579 growth dn)
O=C(CN(Cc1ccccc1)C(=O)CSc1nnc(COc2ccccc2)o1)NC1CCCC1	RAM network inh 8.6 (no result: Yeast life ext)
COc1cccc(NC(=O)CN(C)C(C)C(=O)Nc2cc([N+](=O)[O-])ccc2Cl)c1 (stereo not drawn)	none (no result: Yeast life ext, SDO1 yeast rescue, BB579 growth dn)
N#C/C(=C\c1ccccc1)C(=O)N(c1ccccn1)C1CCCCC1	Yeast life ext 63
CC1(C)Cc2c(C#N)c(N3CCOCC3)nc(Cc3ccccc3)c2CO1	RAM network inh 11.0
Cc1ccc(C(CCN(Cc2ccccc2)C(=O)c2ccco2)c2ccco2)cc1 (stereo not drawn)	RAM network inh 11
O=C(NC1CCCCC1)C(c1cccs1)N(C(=O)c1ccccn1)c1ccccc1 (stereo not drawn)	RAM network inh 9.5
O=C(NCc1cccnc1)c1cccc2c1C(=O)N(C1CCCCC1)C2	Yeast life ext 52.2
O=C(/C=C\c1cccs1)c1c(O)ccc2ccc(=O)oc12	Yeast life ext 27.4
CCC(Br)C(=O)Nc1ccc(OC)cc1 (stereo not drawn)	none (no result: Yeast life ext, SDO1 yeast rescue, BB579 growth dn)
CCOC(CCn1c(SCC(=O)Nc2cc(C)on2)nc2ccccc2c1=O)OCC	none (no result: Yeast life ext, SDO1 yeast rescue, BB579 growth dn)
C=CCOc1c(Cl)cc(CNc2ccc(C)c(Cl)c2)cc1OC	none
CN(C)S(=O)(=O)c1ccc(N2CCCC2)c(C(=O)Nc2nc(-c3cc(F)ccc3F)cs2)c1	RAM network inh 9.2
Cc1ccc(C(=O)/C=C\C(=O)c2ccc(C)cc2)cc1	Yeast life ext 65
O=C(Nc1nnc(-c2ccccc2Cl)o1)c1cccnc1	Yeast life ext 34
O=C(CSc1ccc2nnc(-c3ccncc3)n2n1)Nc1nccs1	none (no result: Yeast life ext, SDO1 yeast rescue, BB579 growth dn)
COc1ccc(OC)c(NC(=O)c2cnc(Nc3ccccc3OC)c3ccccc23)c1	none
COc1cccc(NC(=O)Nc2ccc(C(C)(C)C)cc2)c1	RAM network inh 9.9 (no result: Yeast life ext, SDO1 yeast rescue, BB579 growth dn)
N#Cc1c(N)nc(SCC(=O)C23CC4CC(CC(C4)C2)C3)c(C#N)c1-c1ccc(Cl)cc1	none
Cn1c(=NC(=O)c2ccc(S(=O)(=O)N3CCCc4ccccc43)cc2)sc2cc(S(C)(=O)=O)ccc21	RAM network inh 10
COc1ccc(OCc2nc3c4c(ncn3n2)-c2ccccc2CC42CCCC2)cc1	none
COc1ccc(CNC(=O)C2CCN(c3nc(OC)nc(OC)n3)CC2)cc1	Yeast life ext 90
CCc1sc(N(C(=O)Cc2ccccc2)c2ccccc2)nc1-c1ccccc1	RAM network inh 11
O=C(CCc1ccc(S(=O)(=O)NC2CCCCC2)cc1)N(Cc1ccccc1)Cc1ccccc1	RAM network inh 11
COc1cc(C)ccc1OCCOc1c(Cl)cc(Cl)cc1Cl	RAM network inh 9.9
COC(=O)CC1=NN(c2ccc(OC)cc2)C(=O)/C1=C\c1ccc(Cl)cc1	Yeast life ext 31
O=Nc1c2ccc[nH]c-2c2ccc([N+](=O)[O-])cc12	none (no result: Yeast life ext, SDO1 yeast rescue, BB579 growth dn)
CCOc1ccc(N2CC(O)=C(c3ccccc3)C2=N)cc1	none (no result: Yeast life ext, SDO1 yeast rescue, BB579 growth dn)
COc1ccc(OC)c(NC(=O)C(=S)NC2CCCCC2)c1	RAM network inh 8.7 (no result: Yeast life ext, SDO1 yeast rescue, BB579 growth dn)
CCc1ccc(-n2c(Cc3ccccc3)n[nH]c2=S)cc1	none (no result: Yeast life ext, SDO1 yeast rescue, BB579 growth dn)
CSc1nnc(-c2ccco2)c(-c2ccco2)n1	none
COC(=O)c1ccc(Oc2ccc(C(C)(C)C)cc2)c([N+](=O)[O-])c1	RAM network inh 8.4
Cc1ccc(NC(=O)C(C)OC(=O)c2ccc(NS(=O)(=O)c3ccc(F)c(F)c3)cc2)cc1 (stereo not drawn)	none
O=C(CCCN1C(=O)c2cccc3cccc(c23)C1=O)NC1CCS(=O)(=O)C1 (stereo not drawn)	none (no result: Yeast life ext, SDO1 yeast rescue, BB579 growth dn)
Cc1ccc(S(=O)(=O)N(C)C)cc1NC(=O)COC(=O)/C=C/c1ccc2c(c1)OCO2	RAM network inh 9.3 (no result: Yeast life ext, SDO1 yeast rescue, BB579 growth dn)
Cc1c(C=O)c2ccccn2c1C(=O)c1cccc([N+](=O)[O-])c1	none (no result: Yeast life ext, SDO1 yeast rescue, BB579 growth dn)
CC(c1ccccc1)N1CCn2c(nc3cc(NC(=O)c4cccs4)ccc32)C1 (stereo not drawn)	Yeast life ext 55
CCOC(=O)CCc1c(C)nc(SCCCn2c(=O)[nH]c3ccccc32)c(C#N)c1C	RAM network inh 9.4
O=c1c2ccccc2nnn1COc1ccc(Cl)cc1Br	none (no result: Yeast life ext, SDO1 yeast rescue, BB579 growth dn)
COc1cc(NC(=O)COC(=O)/C=C/c2ccc(Cl)cc2Cl)cc(OC)c1	RAM network inh 9.5
CCC(=O)N(CCc1ccc(OC)c(OC)c1)Cc1cc2ccc(C)cc2n2nnnc12	none (no result: Yeast life ext, SDO1 yeast rescue, BB579 growth dn)
N#CCCn1cc(C(=O)Nc2ccc(C(=O)O)cc2)c(-c2ccc([N+](=O)[O-])cc2)n1	RAM network inh 8.8 (no result: Yeast life ext, SDO1 yeast rescue, BB579 growth dn)
O=c1[nH]c2ccccc2c2nc3ccccn3c12	BB579 growth dn 80
O=C(CN(c1cccc(C(F)(F)F)c1)S(=O)(=O)c1ccc(Cl)c([N+](=O)[O-])c1)NCc1ccccc1	none
COc1ccccc1C(=O)Nc1sc(C(=O)N2CCCC2)c(C)c1C#N	RAM network inh 8.5 (no result: Yeast life ext, SDO1 yeast rescue, BB579 growth dn)
CCOC(=O)c1cc(CC)sc1NC(=O)c1cc(OCC)c(OCC)c(OCC)c1	RAM network inh 10
CCOC(=O)c1sc2ccccc2c1OC(=O)c1ccc(C)cc1	RAM network inh 8.7
O=C(COC(=O)Cc1ccc(Cl)cc1)Nc1ccccc1-c1ccccc1	none
COc1ccc(CCNC(=O)COc2ccc(-c3ccc(C#N)cc3)cc2)cc1	none
O=c1nc2c(O)cccn2c2c1c(=O)[nH]c1ccccc12	none
CCOC(=O)c1cc(CC)sc1NC(=O)C(c1ccccc1)c1ccccc1	RAM network inh 9.3
O=C1NC(=S)S/C1=C\c1ccc(SCc2ccco2)o1	none
CN(C)c1ncc(C2=C(Cl)C(=O)C(N3CCCC3)=C(Cl)C2=O)s1	none (no result: Yeast life ext)
CCOC(=O)CCc1c(C)nc(SCCN2CCCC2)c(C#N)c1C	none
Cc1ccc(S(=O)(=O)Nc2ccccc2/C=N/c2nc3ccccc3n2C)cc1	Yeast life ext 31
CC(C)(C)c1cc(NCCCn2ccnc2)n2ncc(-c3ccc(Cl)cc3)c2n1	BB579 growth dn 86
NS(=O)(=O)c1ccc(NC(=O)N2c3ccccc3Sc3ccccc32)cc1	RAM network inh 9.4
CC(=O)C1=C(C)N(CC2CC2)C(=O)N[C@H]1c1ccc(Br)cc1	none
Cc1ccc(S(=O)(=O)N(C)C)cc1NC(=O)COC(=O)/C=C/c1cnc2ccccc2n1	RAM network inh 8.9 (no result: Yeast life ext, SDO1 yeast rescue, BB579 growth dn)
C/C(=N\Nc1ccc(Cl)cc1)c1ccccn1	BB579 growth dn 92
C=CCN(CC=C)S(=O)(=O)c1ccc(NC(=S)NC(=O)c2ccco2)cc1	none
O=C(O)/C=C/C(=O)N(Cc1ccccc1)Cc1ccco1	none
O=C(CC(Nc1ccccc1)C(=O)O)c1ccccc1 (stereo not drawn)	none
Cc1ccc(NC(=O)CCn2nnc3ccccc32)cc1	none (no result: Yeast life ext, SDO1 yeast rescue, BB579 growth dn)
CC(CCc1ccccc1)NC(=O)c1nnc(Cc2ccc(Cl)cc2)o1 (stereo not drawn)	RAM network inh 8.7
N#Cc1nc(COc2ccc(Cl)cc2)oc1N1CCCCCC1	none
OC(COc1ccc2c(c1)OCO2)CN1CCN(c2ccc(F)cc2)CC1 (stereo not drawn)	none (no result: Yeast life ext, SDO1 yeast rescue, BB579 growth dn)
Cc1ccc(C(=O)c2cc3c(cc2[N+](=O)[O-])OCCO3)cc1	none (no result: Yeast life ext, SDO1 yeast rescue, BB579 growth dn)
